Laboratory results from ChEMBL document CHEMBL4834470, “Lathyrane Diterpenoids as Novel hPXR Agonists: Isolation, Structural Modification, and Structure-Activity Relationships” (ACS Med Chem Lett, 2021).

Legend:
[1] = system: HEK-293T; test: Cytotoxicity against human HEK293T cells assessed as reduction in cell viability at 10 uM measured after 24 hrs by CCK8 assay; format: cell-based
[2] = target: T1, PXR (NR1I2); CYP3A4 promoter reporter (Homo sapiens, UniProt O75469); test: Agonist activity at human PXR transfected in human HEK293T cells co-transfected with CYP3A4-Luc plasmid at 10 uM incubated for 24 hrs by dual-luciferase reporter gene assay relative to control
T1 sequence (O75469 whole entry): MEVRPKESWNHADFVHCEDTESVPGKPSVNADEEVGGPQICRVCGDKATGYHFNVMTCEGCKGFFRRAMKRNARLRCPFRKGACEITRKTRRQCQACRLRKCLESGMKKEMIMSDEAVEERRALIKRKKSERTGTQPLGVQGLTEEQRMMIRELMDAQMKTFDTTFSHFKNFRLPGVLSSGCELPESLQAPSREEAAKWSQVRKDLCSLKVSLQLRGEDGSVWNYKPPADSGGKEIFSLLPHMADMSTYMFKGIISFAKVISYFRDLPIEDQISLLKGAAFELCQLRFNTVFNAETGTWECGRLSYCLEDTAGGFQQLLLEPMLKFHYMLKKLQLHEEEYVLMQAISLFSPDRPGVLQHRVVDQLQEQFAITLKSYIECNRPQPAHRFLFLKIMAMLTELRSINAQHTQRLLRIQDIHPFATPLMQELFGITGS

[3] = target: T2, Nuclear receptor subfamily 1 group I member 2 (Homo sapiens, UniProt O75469); test: Agonist activity at PXR in human HepaRG cells assessed as upregulation of CYP2B6 mRNA expression at 10 uM by RT-qPCR analysis; format: cell-based
T2 sequence (O75469 whole entry): T1 sequence (O75469 whole entry)
Summary of the method: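 HepaRG cells exposed to test agents at 10 μM, with rifampicin (10 μM) as reference agonist. CYP2B6 mRNA quantified by RT-qPCR, normalized to β-ACTIN housekeeping gene. Mean ± SD, n = 3.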

Which Activity [1] does the source give for `C=C1CC[C@H]2[C@@H](/C=C(\C)C(=O)[C@@]3(O)C[C@H](C)[C@H](O)[C@@H]3[C@H]1O)C2(C)C` here?
The Activity was “Non-Toxic”.

Which Activity [1] does the source give for `C=C1[C@H](O)C[C@H]2[C@@H](/C=C(\C)C(=O)[C@@]3(OC(C)=O)C[C@H](C)[C@H](OC(=O)c4ccccc4)[C@@H]3[C@H]1OC(C)=O)C2(C)C` here?
The Activity was “Non-Toxic”.

Which Activity [1] does the source give for `C=C1CC[C@H]2[C@@H](/C=C(\C)C(=O)[C@@]3(OC(C)=O)C[C@H](C)[C@H](OC(=O)/C=C/c4ccccc4)[C@@H]3[C@H]1O)C2(C)C` here?
Its Activity is “Toxic”.

`C=C1C(=O)C[C@H]2[C@@H](/C=C(\C)C(=O)[C@@]3(OC(C)=O)C[C@H](C)[C@H](OC(=O)c4ccccc4)[C@@H]3[C@H]1OC(C)=O)C2(C)C` was tested. Which Activity [1] did it give?
Its Activity is “Toxic”.

`C=C1CC[C@H](C(C)(C)O)/C=C/C(C)=C\[C@@]2(O)C[C@H](C)[C@H](OC(=O)c3ccccc3)[C@@H]2[C@H]1OC(C)=O` was tested. Which Activity [1] did it give?
The Activity was “Non-Toxic”.

Which Activity [1] does the source give for `C=C1CC[C@H]2[C@@H](/C=C(\C)C(=O)[C@@]3(OC(C)=O)C[C@H](C)[C@H](O)[C@@H]3[C@H]1OC(=O)/C=C/c1ccccc1)C2(C)C` here?
The Activity was “Toxic”.

With `C=C1[C@H](OC(C)=O)C[C@H]2[C@@H](/C=C(\C)C(=O)[C@@]3(O)C[C@H](C)[C@H](OC(C)=O)[C@@H]3[C@H]1OC(C)=O)C2(C)C` as the compound, how does the Activity [1] read?
Its Activity is “Non-Toxic”.

For `CC(=O)O[C@]12C[C@H](C)[C@H](OC(=O)c3ccccc3)[C@@H]1/C=C(\CO)C(=O)C[C@H]1[C@@H](/C=C(\C)C2=O)C1(C)C`, which Activity [1] is on record?
The Activity was “Non-Toxic”.

How did the Activity [1] turn out when `C=C1CC[C@H]2[C@@H](C[C@@H](C)C(=O)[C@@]3(OC(C)=O)C[C@H](C)[C@H](OC(=O)c4ccccc4)[C@@H]3[C@H]1OC(C)=O)C2(C)C` was run?
The Activity was “Non-Toxic”.

`CC(=O)OC/C1=C/C[C@H]2[C@@H](/C=C(\C)C(=O)[C@@]3(OC(C)=O)C[C@H](C)[C@H](OC(=O)c4ccccc4)[C@@H]3[C@H]1OC(C)=O)C2(C)C` was tested. Which Activity [1] did it give?
The Activity was “Non-Toxic”.

For `C=C1[C@H](OC(=O)c2cccnc2)C[C@H]2[C@@H](/C=C(\C)C(=O)[C@@]3(OC(C)=O)C[C@H](C)[C@H](OC(=O)c4ccccc4)[C@@H]3[C@H]1OC(C)=O)C2(C)C`, which fold induction at 24 h, 10 µM [2] is on record?
The fold induction at 24 h, 10 µM was 6.9.

And the Activity [3]?
Its Activity is “Active”.

And the Activity [1]?
The Activity was “Non-Toxic”.

`C=C1[C@H](OC(=O)c2ccco2)C[C@H]2[C@@H](/C=C(\C)C(=O)[C@@]3(O)C[C@H](C)[C@H](O)[C@@H]3[C@H]1O)C2(C)C` was tested. Which Activity [1] did it give?
The Activity was “Non-Toxic”.

For `C=C1CC[C@H]2[C@@H]([C@@H]3O[C@]4(C=C3C)C[C@H](C)[C@H](OC(=O)c3ccccc3)[C@@H]4[C@H]1OC(C)=O)C2(C)C`, which Activity [1] is on record?
Its Activity is “Non-Toxic”.

How did the Activity [1] turn out when `C=C1CC[C@H](C(C)(C)OC)/C=C/C(C)=C\[C@@]2(O)C[C@H](C)[C@H](OC(=O)c3ccccc3)[C@@H]2[C@H]1OC(C)=O` was run?
Its Activity is “Non-Toxic”.

Which fold induction at 24 h, 10 µM [2] does the source give for `CC(=O)O[C@@H]1[C@H]2[C@@H](OC(=O)c3ccccc3)[C@@H](C)C[C@]2(OC(C)=O)C(=O)/C(C)=C/[C@@H]2[C@H](CC[C@H]1C)C2(C)C` here?
Its fold induction at 24 h, 10 µM is 4.9.

What about the Activity [1] of the same compound?
Its Activity is “Non-Toxic”.

`C=C1[C@H](OC(C)=O)C[C@H]2[C@@H](/C=C(\C)C(=O)[C@@]3(O)C[C@H](C)[C@H](O)[C@@H]3[C@H]1O)C2(C)C` was tested. Which Activity [1] did it give?
The Activity was “Non-Toxic”.

Which Activity [1] does the source give for `CC(=O)O[C@]12C[C@H](C)[C@H](OC(=O)c3cccnc3)[C@@H]1[C@H]1O[C@@]1(C)CC[C@H]1[C@@H](/C=C(\C)C2=O)C1(C)C` here?
The Activity was “Non-Toxic”.

Which results are given for `CC(=O)O[C@H]1[C@@H](C)[C@H](OC(=O)c2ccccc2)C[C@H]2[C@@H](C[C@@H](C)C(=O)[C@@]3(OC(C)=O)C[C@H](C)[C@H](OC(=O)c4ccccc4)[C@H]13)C2(C)C`?
fold induction at 24 h, 10 µM [2]: 3.4; Activity [1]: Non-Toxic

For `C=C(C)[C@@H]1/C=C/C(C)=C\[C@@]2(O)C[C@H](C)[C@H](OC(=O)c3ccccc3)[C@@H]2[C@@H](OC(C)=O)C(=C)CC1`, which Activity [1] is on record?
The Activity was “Non-Toxic”.

Which Activity [1] does the source give for `C=C1CC[C@H]2[C@@H](/C=C(\C)C(=O)[C@@]3(OC(C)=O)C[C@H](C)[C@H](OC(=O)/C=C/c4ccccc4)[C@@H]3[C@H]1OC(C)=O)C2(C)C` here?
Its Activity is “Non-Toxic”.

Which Activity [1] does the source give for `C=C1CC[C@H]2[C@@H](/C=C(\C)C(=O)[C@@]3(O)C[C@H](C)[C@H](O)[C@@H]3C1=O)C2(C)C` here?
The Activity was “Toxic”.

Which Activity [1] does the source give for `C=C1[C@H](OC(=O)c2ccccc2)C[C@H]2[C@@H]([C@H]3O[C@]3(C)C(=O)[C@@]3(OC(C)=O)C[C@H](C)[C@H](OC(=O)c4ccccc4)[C@@H]3[C@H]1OC(C)=O)C2(C)C` here?
Its Activity is “Non-Toxic”.

Which Activity [1] does the source give for `C=C1[C@H](OC(=O)c2ccccc2)C[C@H]2[C@@H](/C=C(\C)C(=O)[C@@]3(OC(C)=O)C[C@H](C)[C@H](OC(=O)c4ccccc4)[C@@H]3[C@H]1OC(C)=O)C2(C)C` here?
Its Activity is “Non-Toxic”.

With `C=C1[C@H](OC(=O)c2ccccc2)C[C@H]2[C@@H](/C=C(\C)C(=O)[C@@]3(O)C[C@H](C)[C@H](O)[C@@H]3[C@H]1OC(=O)c1ccccc1)C2(C)C` as the compound, how does the Activity [1] read?
The Activity was “Non-Toxic”.

For `C=C1[C@H](OC(=O)c2ccccc2)C[C@H]2[C@@H](/C=C(\C)[C@H](OC(C)=O)[C@@]3(O)C[C@H](C)[C@H](OC(=O)c4ccccc4)[C@@H]3[C@H]1OC(C)=O)C2(C)C`, which Activity [1] is on record?
Its Activity is “Non-Toxic”.

Which Activity [1] does the source give for `C=C1CC[C@H]2[C@@H](/C=C(\C)C(=O)[C@@]3(OC(C)=O)C[C@H](C)[C@H](OC(=O)c4cccnc4)[C@@H]3[C@H]1OC(C)=O)C2(C)C` here?
Its Activity is “Non-Toxic”.

Which Activity [1] does the source give for `CC(=O)OC/C1=C/C[C@H]2[C@@H](/C=C(\C)C(=O)[C@@]3(O)C[C@H](C)[C@H](OC(C)=O)[C@@H]3[C@H]1OC(C)=O)C2(C)C` here?
The Activity was “Non-Toxic”.

`CC(=O)O[C@@H]1[C@H]2[C@@H](OC(=O)c3ccccc3)[C@@H](C)C[C@]2(OC(C)=O)C(=O)[C@@]2(C)O[C@@H]2[C@@H]2[C@H](C[C@@H](OC(=O)c3ccccc3)[C@]13CO3)C2(C)C` was tested. Which Activity [1] did it give?
Its Activity is “Non-Toxic”.

Which Activity [1] does the source give for `C=C1[C@H](OC(=O)c2ccccc2)C[C@H]2[C@@H](/C=C(\C)C(=O)[C@@]3(O)C[C@H](C)[C@H](OC(=O)c4ccccc4)[C@@H]3[C@H]1OC(C)=O)C2(C)C` here?
The Activity was “Non-Toxic”.

`C=C1[C@H](OC(=O)c2cccs2)C[C@H]2[C@@H](/C=C(\C)C(=O)[C@@]3(O)C[C@H](C)[C@H](O)[C@@H]3[C@H]1O)C2(C)C` was tested. Which Activity [1] did it give?
The Activity was “Non-Toxic”.

Which Activity [1] does the source give for `C/C1=C\[C@@H]2[C@H](CC(=O)/C(COC(=O)c3ccccc3)=C/[C@H]3[C@@H](O)[C@@H](C)C[C@]3(O)C1=O)C2(C)C` here?
The Activity was “Non-Toxic”.

For `C=C1[C@H](O)C[C@H]2[C@@H](/C=C(\C)C(=O)[C@@]3(O)C[C@H](C)[C@H](O)[C@@H]3[C@H]1O)C2(C)C`, which Activity [1] is on record?
Its Activity is “Non-Toxic”.

With `C=C1CC[C@H]2[C@@H](/C=C(\C)C(=O)[C@@]3(OC(C)=O)C[C@H](C)[C@H](OC(=O)c4ccccc4)[C@@H]3[C@H]1OC(C)=O)C2(C)C` as the compound, how does the Activity [1] read?
Its Activity is “Non-Toxic”.
